Results: ChEMBL document CHEMBL3045934, “Acaricidal activity of constituents identified in Foeniculum vulgare fruit oil against Dermatophagoides spp. (Acari: Pyroglyphidae)” (J Agric Food Chem, 2004)

Key:
[1] = Acute toxicity in po dosed Rattus norvegicus (rat); assay type: organism-based; details: in vivo
Dermatophagoides farinae [2] = assay: Acaricidal activity against 7 to 10 day-old Dermatophagoides farinae adult after 24 hr by microscopy; assay type: functional
Summary of the method: (§1)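 Mites exposed by direct contact in a lidded container, held at 25 ± 1 °C, 75% relative humidity, in darkness. Mortality scored 24 h after treatment under a binocular microscope (20×). Untreated controls run alongside. Three replicates per treatment. LD50 derived by probit analysis.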

Dermatophagoides farinae [3] = assay: Ratio of benzyl benzoate LD50 to compound LD50 for 7 to 10 day-old Dermatophagoides farinae adult after 24 hr by microscopy; assay type: functional
[4] = test system: Dermatophagoides pteronyssinus; assay: Acaricidal activity against 7 to 10 day-old Dermatophagoides pteronyssinus adult after 24 hr by microscopy; assay type: functional; summary of the method: as §1
[5] = test system: Dermatophagoides pteronyssinus; assay: Ratio of benzyl benzoate LD50 to compound LD50 for 7 to 10 day-old Dermatophagoides pteronyssinus adult after 24 hr by microscopy; assay type: functional

`CC12CCC(C1)C(C)(C)C2=O` (centres undefined) [FENCHONE] showed an LD50 [1] of 6160 mg/kg.

`C=CCc1ccc(OC)cc1` [ESTRAGOLE] gave an LD50 (Dermatophagoides farinae [2]) of 413.3 mg/m2, a Ratio (Dermatophagoides farinae [3]) of 0.2 and an LD50 [4] of 389.9 mg/m2. The Ratio [5] was 0.2.

In the case of `CC1(C)C(=O)[C@]2(C)CCC1C2` [(-)-FENCHONE], the LD50 (Dermatophagoides farinae [2]) is reported as 41.8 mg/m2, the Ratio (Dermatophagoides farinae [3]) is reported as 2.1 and the LD50 [4] is reported as 48.7 mg/m2. For the same molecule, the Ratio [5] was 1.4.

Molecule `COc1ccc(C=O)cc1` has an LD50 (Dermatophagoides farinae [2]) of 11.3 mg/m2, a Ratio (Dermatophagoides farinae [3]) of 7.9 and an LD50 [4] of 10.1 mg/m2. The Ratio [5] was 6.7.

Molecule `O=C(OCc1ccccc1)c1ccccc1` [BENZYL BENZOATE] has an LD50 (Dermatophagoides farinae [2]) of 89.2 mg/m2 and an LD50 [4] of 67.5 mg/m2.

Molecule `CC1(C)C(=O)[C@@]2(C)CCC1C2` [(+)-FENCHONE] has an LD50 (Dermatophagoides farinae [2]) of 38.9 mg/m2, a Ratio (Dermatophagoides farinae [3]) of 2.3 and an LD50 [4] of 43.2 mg/m2. For the same molecule, the Ratio [5] was 1.6.
